Results published in PubChem BioAssay AID692 (The Scripps Research Institute Molecular Screening Center, 2007).
Active and inactive are the calls of the source.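 The calls were made as follows: active = EC50 at or below a set limit; inactive = the rest.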

Molecular target: Steroidogenic factor 1 (Homo sapiens) (UniProt Q13285)
Assay: SF-1 activators, concentration-response, dose response, cell-based, CHO-K1, Gal4-SF-1 LBD, luciferase luminescence (AID 692)
Conditions: CHO-K1 Gal4-SF1 LBD luciferase reporter, activation
In short: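 system = CHO-K1 Gal4–SF-1 LBD luciferase reporter cells | schedule = 20 h compound exposure, 37 °C | measured by = luminescence | read-out basis = % activation vs DMSO/mock-transfected cells, EC50 from four-parameter sigmoidal fit | replication = triplicate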

Steroidogenic factor 1 (Homo sapiens), sequence (Q13285 whole entry, looked up, the tested form may be a part): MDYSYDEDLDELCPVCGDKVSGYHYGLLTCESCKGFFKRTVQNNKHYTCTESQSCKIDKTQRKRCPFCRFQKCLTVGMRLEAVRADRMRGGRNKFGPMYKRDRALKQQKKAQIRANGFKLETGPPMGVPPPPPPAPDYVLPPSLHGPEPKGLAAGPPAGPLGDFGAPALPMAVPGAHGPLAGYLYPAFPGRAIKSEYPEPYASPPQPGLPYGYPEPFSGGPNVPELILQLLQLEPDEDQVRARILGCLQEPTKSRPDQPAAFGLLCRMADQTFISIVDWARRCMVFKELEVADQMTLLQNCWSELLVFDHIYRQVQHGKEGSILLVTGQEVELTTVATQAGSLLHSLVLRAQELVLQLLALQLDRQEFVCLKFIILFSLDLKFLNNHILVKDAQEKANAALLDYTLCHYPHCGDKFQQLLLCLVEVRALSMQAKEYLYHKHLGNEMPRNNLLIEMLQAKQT

EC50 | Structure (SMILES)
2.89 µM | C/C(N)=C(/C#N)C(=O)CSc1ccc2c(c1)OCCO2
0.401 µM | COc1ccc(C(=O)/C=C/Nc2cccc(C)n2)cc1OC
3.76 µM | O=C1CCCC(O)=C1C=Nc1ccc(O)cc1
3.59 µM | Cc1ccc(C2/C(=C(\O)c3cnn(-c4ccccc4)c3C)C(=O)C(=O)N2CCN(C)C)o1 (stereo not drawn)
inactive | COc1cc(C2C3C(=O)N(c4ccccc4)C(=O)C3ON2c2ccccc2)ccc1O (stereo not drawn)
> 11 µM (inactive) | CC1(C)CC(=O)C(C=Nc2ccc3[nH]ncc3c2)=C(O)C1
2.71 µM | COC(=O)c1ccc(/C(O)=C(\C#N)c2nc3ccccc3s2)cc1
6.83 µM | CC1(C)CC(=O)C(C=Nc2ccccc2)=C(O)C1
